Data from PubChem BioAssay.
Unmarked numbers belong to inactive results. Inconclusive results are not listed. Calls of active or inactive are those of the source.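 How the source made its calls, unless noted: active means growth inhibition above 25% in both replicates, a cutoff set 3 SD above the mean; inconclusive means above 25% in only one replicate; inactive means the rest.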

Key:
[1] = S. cerevisiae growth inhibition in permissive medium (OD615), pilot counter-assay for S. cerevisiae lifespan shortening project, permissive growth control (AID 705); conditions: OD615, 24 h, at 10 µM, stronger effect = higher value
In short: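 System: Engineered DeaD yeast | Buffer or medium: SC raffinose/galactose permissive medium | Doses: 10 µM single dose, 0.25% DMSO | Times: 24 h exposure, 30 °C | Measured by: OD615 turbidity read | Read-out: Yeast growth inhibition indicated by reduced 24 h OD615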

[2] = S. cerevisiae growth inhibition in restrictive medium, OD615, pilot screen, restrictive growth control, yeast lifespan reduction project (AID 706;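 active means growth inhibition above a set limit, 3 SD over mean compound inhibition, in both replicates, cut at about 43% in these data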;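 further: modified DeaD lifespan yeast strain shifted to restrictive glucose medium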); conditions: OD615, 48 h, at 10 µM, stronger effect = higher value
In short: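 Assay system: engineered S. cerevisiae DeaD strain; Buffer or medium: CSMM-D glucose medium; Dosing: 10 µM compound, 0.25% DMSO; Times: cell pre-growth 4 h, compound exposure 48 h, 30 °C; Detection: absorbance (optical density) measured at 615 nm.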

[3] = doxorubicin toxicity protection in MRP-1 cells – H69AR cells, CellTiter-Glo, duplicate, MRP-1 activator project, pilot screen (AID 807;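 active means viability increase at or above a cutoff of the median across tested compounds plus 3 SD, cut at about 8.5% in these data, passing the limit was not always enough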;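 further: compound pretreatment 18-22 h then 72 h combined with doxorubicin; 0% = doxorubicin alone and 100% = vehicle without doxorubicin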); conditions: H69AR viability with doxorubicin, CellTiter-Glo luminescence; at 10 µM; stronger effect = higher value
[4] = viability of HCT116 without oncogenic beta-catenin – human colon tumor cells, pilot screen (AID 823;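 active means cell viability at or below a set limit in both duplicate runs, the limit being the all-compound median minus 4 SD, cut at about 23% in these data, passing the limit was not always enough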;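 further: 0% = wells killed by 20 µM Hyamine and 100% = untreated DMSO cell wells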); conditions: HCT116 beta-catenin knockout viability, CellTiter-Glo, 60 h; at 10 µM; stronger effect = lower value
[5] = viability of PTEN-null HCT116 cells – cell-based, HCT116 clonal line, CellTiter-Glo, pilot screen (AID 824;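 active means viability at or below 27.92% in each of two runs, the all-compound median minus 4 SD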;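 further: 0% = 20 µM Hyamine control and 100% = vehicle cell control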); conditions: HCT116 PTEN-deleted viability, 60 h, at 10 µM, stronger effect = lower value
[6] = RAM pathway blockade in budding yeast – dse1pr::URA3 reporter, 5-FOA selection, pilot screen (AID 869;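 active means inhibition over a set limit, the all-compound mean plus 3 SD, in both replicate runs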;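 further: 0% = DMSO wells with no growth and 100% = 10 µM 1-NA-PP1 with full growth; RAM network block rescues cells from 5-FOA so hits raise OD615 growth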); conditions: S. cerevisiae dse1pr::URA3 5-FOA growth, OD615, 2 d; at 10 µM; stronger effect = higher value; strain carries analog-sensitive mutant Cbk1 kinase
[7] = RAM signaling pathway blockade in yeast – S. cerevisiae, Pdr1DBD-CYC8 efflux-inhibited sensitized strain, primary screen (AID 1298;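 active means RAM network inhibition above 8.4% in each of two replicates, 3 SD over the compound average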;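 further: 0% = DMSO untreated cells without growth and 100% = 10 µM 1-NA-PP1 full growth; higher means more yeast growth rescued from 5-FOA killing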); conditions: S. cerevisiae cbk1-as DSE1-URA3 strain, 5-FOA growth OD615, 2 d; at 50 µM; stronger effect = higher value

| Structure (SMILES) | growth inhibition [1] | growth inhibition [2] | viability increase [3] [%] | viability [4] | viability [5] | inhibition [6] [%] | RAM network inhibition [7] [%] |
| --- | --- | --- | --- | --- | --- | --- | --- |
| CN1CCN(Cc2c(O)ccc3c(=O)c(Oc4ccccc4Cl)c(C(F)(F)F)oc23)CC1 | -4.67% | 12.6% | -0.67 | 98% | 96.7% | 0.13 | 1.25 |
| COc1cc(C(=O)Nc2cccc(-c3nc4ccccc4o3)c2C)cc(OC)c1OC | -20.9% | -26.2% | -2.22 | 91.2% | 98.7% | 2.46 | 1.35 |
| Cn1c(SCc2nc3ccccc3[nH]2)nnc1-c1cccnc1 | 3.69% | 24.8% | -2.45 | 95.1% | 99.1% | 2.94 | 5.38 |
| COc1ccc(S(=O)(=O)Nc2cc(Cl)ccc2OC)cc1 | -12.3% | -21.9% | -6.67 | 16.5% (active) | 17.1% (active) | 0.78 | 6.09 |
| Cc1ccc(C(=O)CC(C(=O)O)c2cn(CCC#N)c3ccccc23)cc1 (stereo not given) | -4% | 3.92% | -1.96 | 98.3% | 104% | 0.735 | 3.81 |
| COc1cccc(C2C(C(=O)c3ccco3)=C(O)C(=O)N2CCCN2CCOCC2)c1OC (stereo not given) | -8.82% | -0.75% | -3.37 | 102% | 93.5% | 1.02 | 6.98 |
| COc1ccc(C2C(C(=O)NCc3ccccn3)c3cc(OC)c(OC)cc3C(=O)N2C)cc1 (stereo not given) | -3.48% | 1.16% | -4.5 | 98% | 95.9% | -0.135 | 5.92 |
| N#Cc1ccccc1N=C1CCCN1Cc1ccccc1 | -3.08% | 9.46% | 0.25 | 88.8% | 95.2% | 0.63 | 4.48 |
| CCOC(=O)C1CCCN(C(=O)C2CCN(c3nnc(-n4cccc4)s3)CC2)C1 (stereo not given) | 5.27% | 2.6% | -2.17 | 98.5% | 90.8% | 1.1 | 2.55 |
| Cc1cc(Nc2ccc(Br)cc2F)n2ncnc2n1 | -2.09% | 11.9% | -3.52 | 90.6% | 87.2% | 0.76 | -0.94 |
| CC1Cc2ccccc2N1C(=O)Cn1cnc2ccccc2c1=O (stereo not given) | 3.42% | -17.3% | 0.12 | 99.4% | 93.3% | -0.455 | -0.47 |
| O=C(CSc1nnnn1-c1cccc2c1CCCC2)N1CCOCC1 | -3.82% | -27.1% | -3.02 | 95.4% | 94.5% | 0.68 | 2.95 |
| CCn1c(CCCNC(=O)c2cccs2)nc2ccccc21 | -6.02% | -11.4% | -2.77 | 104% | 96.1% | 2.48 | 1.95 |
| CCC(C)NC(=O)CN(c1ccc2c(c1)OCO2)S(=O)(=O)c1c(C)n[nH]c1C (stereo not given) | -12.1% | -7.16% | -1.79 | 107% | 99.4% | 1.34 | 2.93 |
| Cn1c(=O)c(C(=O)Nc2ncccn2)c(O)c2ccccc21 | 39.2% (active) | 63.5% (active) | -3.95 | 87.1% | 89.5% | 0.475 | -1.44 |
| O=C(Cn1cc2c(n1)CCCC2)NCCCN1CCN(c2ccccc2F)CC1 | -16.9% | -6.56% | -3.08 | 89.5% | 89% | 0.665 | 5.8 |
| c1coc(Cn2c(SCc3nc4ccccc4[nH]3)nnc2-c2cccs2)c1 | 0.98% | 21.3% | -1.17 | 93% | 89.8% | 3.64 | 1.24 |
| CCCCN(C(=O)NC(=O)Nc1nc2ccc(OC)cc2s1)S(C)(=O)=O | -2.28% | -3.95% | -0.44 | 92.6% | 103% | -0.04 | 1.09 |

| Structure (SMILES) | growth inhibition [1] | growth inhibition [2] | viability increase [3] [%] | viability [4] | viability [5] | inhibition [6] [%] | RAM network inhibition [7] [%] |
| --- | --- | --- | --- | --- | --- | --- | --- |
| CCCCOC(=O)Nc1ccc(N2CCOCC2)cc1 | -0.54% | 2.39% | -0.38 | 98.2% | 102% | 1.28 | 4.87 |
| CCOc1ccc(NC(=O)c2ccc(N)cc2)cc1 | -1.98% | -14.4% | -2.73 | 91.8% | 89.2% | 2.77 | 2.88 |
| CCOC(=O)Cc1csc(NC(NC(=O)CC)(C(F)(F)F)C(F)(F)F)n1 | 0.765% | -2.19% | -0.75 | 99.6% | 96.7% | 3.13 | 6.43 |
| CCN(CCNC(=O)CCCn1nc(C)n2c(cc3sccc32)c1=O)c1ccccc1 | -7.8% | -4.82% | 1.17 | 97.2% | 93% | -0.2 | 6.63 |
| Cc1nc2sc(C(c3cccs3)N3CCN(c4cccc(Cl)c4)CC3)c(O)n2n1 (stereo not given) | -5.61% | 2.47% | 2.07 | 93.7% | 83.5% | 2.32 | 5.45 |
| Cc1ccc2oc(=O)c3cnn(CC(=O)NC4CCCCC4C)c3c2c1 (stereo not given) | -14% | -9.46% | -2.9 | 95.1% | 84.1% | 1.73 | 0.7 |
| Cc1ccc(NC(=O)CSC2=C(C#N)C(c3ccc4c(c3)OCO4)C3=C(CCCC3=O)N2)c(C)c1 (stereo not given) | 21.3% | 59.1% (active) | -5.27 | 73.7% | 72.7% | 1.4 | 5.06 |
| CCOC(=O)Cn1c(=O)oc2cc(S(=O)(=O)NC3CCCc4ccccc43)ccc21 (stereo not given) | -9.8% | -15.4% | -0.67 | 88.3% | 92.2% | 4.13 | 3.75 |
| CC1CCN(c2c(NCc3ccc(C(=O)NCC4COc5ccccc5O4)cc3)c(=O)c2=O)CC1 (stereo not given) | 2.94% | 14.3% | -2.96 | 86.2% | 96.2% | 0.785 | 4.87 |
| COc1ccc(N(CC(=O)NCc2ccccc2OC)S(=O)(=O)c2c(C)nn(C)c2C)cc1 | -12.2% | -16.1% | -3.37 | 99.6% | 95.6% | 0.135 | 2.29 |
| COc1ccccc1C(=O)n1nc(C)cc1C | -3.16% | -0.83% | 0.58 | 92% | 95.8% | -0.645 | 3.78 |
| Cc1ccc(CC2C(=O)N(c3ncccn3)C(=O)C2C)cc1 (stereo not given) | -5.95% | -9.6% | 0.74 | 104% | 93.1% | 0.685 | 1.72 |
| O=C(COc1ccc(S(=O)(=O)NC2CCCCC2)cc1)N1CCN(c2ccc(F)cc2)CC1 | -6.21% | -0.445% | -0.23 | 65.5% | 67.1% | -0.725 | 3.14 |
| O=C(NCC1CCCO1)c1ccc2c(c1)C(=O)N(C1CCCCC1)C2=O (stereo not given) | -10.7% | -6.06% | 1.19 | 100% | 91.5% | 3.77 | 3.57 |
| CC(C)CC(NC(=O)c1ccco1)C(=O)Nc1ccc2c(c1)OCCO2 (stereo not given) | 6.21% | 1.03% | -1.38 | 104% | 105% | -0.32 | 1.72 |
| COc1ccc(S(=O)(=O)n2nc(-c3cc(OC)c(OC)c(OC)c3)cc2N)cc1OC | -12% | 12.7% | -3.64 | 56.3% | 74.8% | 0.16 | 5.52 |
| CCCOC(=O)c1ccc(NC(=O)C2C3C=CC(O3)C2C(=O)O)cc1 (stereo not given) | -8.39% | -22.8% | -1.49 | 101% | 95.4% | 1.27 | 0.36 |
